MBD2 DNA inh: MBD2-methylated oligo binding inhibition; Q9UBB5; TR-FRET, MBD2 binding to methylated oligonucleotide; inhibition, % at 4.4 µM; 0.31% of 370,000 active; AID 686964; in the data active = inhibition above about 13%
UHRF1 MBD2 ctr: blocks human UHRF1 binding to methylated DNA; Q96T88; UHRF1 binding to methylated oligo, TR-FRET; inhibition, % at 4.4 µM; 0.75% of 370,000 active; in the data active = inhibition above about 21%;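 also: UHRF1 SRA domain binding a hemimethylated CpG hairpin DNA probe; 0% = median of test compound wells and 100% = reference inhibitor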
CSN inh: blocks human CSN-mediated cullin deneddylation; Purified CSN, SCF-Nedd8-OG deneddylation, fluorescence polarization; 0.38% of 360,000 active; inhibition, % at 12.5 µM;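 active = pattern-corrected inhibition above about 35%, with an unprinted fluorescence ratio check between 0.5 and 1.5, limit read from the data, passing the limit was not always enough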;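 also: 0% = enzyme with substrate and 100% = substrate without enzyme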
Target sequence (Q92905 whole entry, looked up, one chain of several): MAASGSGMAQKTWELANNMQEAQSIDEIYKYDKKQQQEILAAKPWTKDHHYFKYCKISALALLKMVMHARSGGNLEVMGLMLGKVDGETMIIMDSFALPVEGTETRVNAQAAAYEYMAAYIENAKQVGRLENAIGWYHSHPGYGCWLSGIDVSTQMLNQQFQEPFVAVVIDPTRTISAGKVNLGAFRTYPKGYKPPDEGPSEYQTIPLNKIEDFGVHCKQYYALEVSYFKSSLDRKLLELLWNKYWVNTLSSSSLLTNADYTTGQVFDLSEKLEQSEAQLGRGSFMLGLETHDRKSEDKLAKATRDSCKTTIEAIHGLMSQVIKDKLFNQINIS
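Material: purified human Csn5 enzyme expressed in HEK293T cells / Medium: Tris buffer pH 7.5, NaCl, DTT, Tween-20, trehalose, ovalbumin / Compound dosing: 12.5 µM single point / Schedule: 90 min incubation of compound, enzyme and substrate at room temperature / Signal: fluorescence polarization of the substrate / Control set: no-enzyme wells high, enzyme-with-substrate wells low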
LEDGF integ inh: blocks HIV-1 LEDGF/p75-dependent DNA integration. TR-FRET IN-LEDGF/p75 DNA integration, Eu/Cy5. inhibition, % at 3.7 µM. 0.64% of 370,000 active. AID 743269;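 active = inhibition above the screen-wide mean plus 3 SD, cut at about 13% in these data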;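 also: signal is the Cy5 over europium emission ratio at 671 and 618 nm; 0% = plate median of compound wells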
rCAG binder: molecules binding r(CAG) RNA repeats; inhibition, % at 3 µM; 1.3% of 370,000 active; r(CAG) RNA repeat, TO-PRO-1 dye displacement fluorescence; AID 651821;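 active = inhibition above the plate cutoff, the mean of all test compounds on that plate plus 3 SD, cut at about 35% in these data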;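 also: 0% = DMSO alone and 100% = 100 µM mitoxantrone as full dye displacement; higher means more dye released from RNA so lower well fluorescence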
ATG4B inhibitor: ATG4B (human) cysteine protease inhibition; ATG4B cleavage of LC3-PLA2, NBD-HPC fluorescence, 1 h; inhibition, % at 8.33 µM; 0.51% of 340,000 active; AID 504462; in the data active = inhibition above about 40%
An asterisk follows results filed as active; . = not tested or not shown. Only some compounds are listed: those with a hit (about 3.1% of all), similar ones and a draw of the others.

SMILES	MBD2 DNA inh	UHRF1 MBD2 ctr	CSN inh	LEDGF integ inh	rCAG binder	ATG4B inhibitor
CN1C(=O)c2cc(NC(=O)Nc3ccccc3)ccc2OC[C@H]2O[C@@H](CC(=O)NC3CCC3)CC[C@@H]21	9.3	9.2	.	3.1	4.2	.
COCCCN1C(=O)[C@H](CC(=O)NCc2ccc(C)o2)[C@]2(C(=O)OC)CCCCC=C12	3.1	-1.4	.	6.9	3.8	.
COc1ccc(N=C(N)NC(=O)OCc2ccccc2)cc1	4.1	1.0	.	-2.0	2.7	.
CC1C(c2ccccc2)C(C#N)(C#N)C2(C#N)C(=O)NC1(N)C2C (stereo unspecified)	6.2	23.2*	2.0	-2.0	-0.3	-8.4
C#CCN1C(=O)[C@@](O)(c2cccn2C)c2cc(F)ccc21	2.1	13.8	.	6.0	1.3	.
Cc1ccc(NC(=O)CC2SC(=O)N(c3ccccc3)C2=O)cc1 (stereo unspecified)	0.4	-7.5	4.8	3.7	36.6*	-4.4
C[C@H]1[C@@H](NC(=O)c2ccc(C(C)(C)C)cc2)CC[C@@]23CCCN2C(=O)CCC[C@@H]13	-2.9	1.6	.	-0.3	.	.
Cc1ccc(S(=O)(=O)Nc2ccc(Nc3nccn4c(-c5cccc(OC(F)(F)F)c5)cnc34)cc2)cc1	0.8	90.2*	1.0	2.2	15.0	.
O=C(Cc1c[nH]c2ccccc12)OCC(=O)c1ccccc1	10.8	29.1*	3.4	3.4	9.6	-10.1
COC(=O)c1ccc(Cn2ccc3ccc(-c4ccc5ccn(Cc6ccc(C(=O)OC)cc6)c5c4)cc32)cc1	-6.7	-3.3	.	0.9	22.6	.
O=C(/C=C/c1ccco1)Nc1cccc(NC(=O)/C=C/c2ccco2)n1	10.8	21.1*	25.5	10.6	21.4	15.6
Cc1ccc(-c2n[nH]c(=S)c3ccccc23)cc1	6.3	40.1*	-1.3	-3.9	-1.1	-4.0
O=C(OC12CCCN(C1)/C(=C/c1ccncc1)C2)c1cccc(F)c1 (stereo unspecified)	-4.0	-2.9	.	-4.2	1.4	.
Cc1cc(=O)[nH]c(SCC(=O)Nc2cccc(C)c2C)n1	1.1	0.7	.	-2.6	1.6	.
COc1cc(NC(C)CCCNC(C)C)c2ncccc2c1OC (stereo unspecified)	-6.5	-0.5	2.8	14.3*	3.3	-5.7
COc1cccc(NC(=O)CCC(=O)NCc2ccco2)c1	1.8	0.5	69.9*	1.0	0.2	-11.6
CCCC1CCC2(CC1)CCC2OC(=S)Nc1ccc(I)cc1 (stereo unspecified)	-7.2	-0.5	.	0.5	.	.
CN1C(=O)c2cc(NC(=O)C3CCCCC3)ccc2OC[C@H]2O[C@@H](CC(=O)NC3CCCC3)CC[C@H]21	-5.1	-1.2	.	0.2	4.9	.
NS(=O)(=O)c1ccc(N/C=C\C(=O)c2ccc3ccccc3c2)cc1	9.1	21.9*	13.7	8.5	25.7	12.1
Cc1ccc(C(=O)OCC(=O)N2CCCCCC2)c(O)c1	2.0	29.1*	-2.4	-4.9	0.0	11.4
Cc1ccc2nc(-c3ccc(F)cc3)c(Cc3cccc(Cl)c3)n2c1	-4.8	65.8*	3.6	4.8	13.9	.
O=C(Nc1ccc(Cl)c(Cl)c1)c1cccc2c1-c1ccccc1C2=O	2.2	2.4	.	4.5	9.8	.
Cc1nc(N2CCN(C(=O)COc3ccccc3C)CC2)c2c3c(sc2n1)CCCC3	3.0	0.3	.	-0.7	.	.
O=C(Nc1ccccc1)n1ccc2ccc(-c3ccc4cc[nH]c4c3)cc21	0.8	-1.6	.	-1.8	28.1	.
COc1cccc(CC(NC(C)=O)C(=O)NC2CCN(c3c(Cc4ccccc4)c(C)nc4ncnn34)CC2)c1 (stereo unspecified)	6.7	25.8*	-2.7	0.0	-5.7	-4.3
SMILES	MBD2 DNA inh	UHRF1 MBD2 ctr	CSN inh	LEDGF integ inh	rCAG binder	ATG4B inhibitor
CCOc1ccc(/C(CCC(=O)O)=N/NC(=S)NCCc2ccccc2)cc1	3.3	1.4	27.5	-2.5	35.8*	6.7
CN(C)c1ccc(C(=O)c2ccccc2)cc1	-3.2	-0.7	0.1	1.7	-1.1	2.2
O=C(CCSCc1ccccc1Cl)NC1CCCC1	11.1	23.7*	-5.1	-2.3	-4.5	-1.4
CC1(C(=O)NC2CCCCC2)CCC(=O)N1Cc1cccnc1 (stereo unspecified)	-0.9	-0.1	-3.4	0.1	3.0	0.4
O=C(CCC(=O)N1CCN(C2c3ccccc3-c3ccccc32)CC1)Nc1nnc(C(F)(F)F)s1	-6.2	-4.4	.	2.1	6.9	.
CC(=O)c1cc(-c2ccccc2)n(CC(=O)NCc2ccc(Cl)cc2)c1C	2.0	-3.0	.	-0.7	8.4	.
COc1cccc(NC(=O)COc2nc3ccccc3nc2C)c1	-11.8	2.4	-1.1	4.6	6.1	3.4
CN(C)C(=O)[C@H]1C[C@H]1[C@@H](O)[C@H](CO)NC(=O)[C@H](Cc1ccccc1)NC(=O)OC(C)(C)C	11.7	28.1*	1.8	10.6	-9.1	-5.9
COc1cc(/C=N/NC(=O)c2cc(C)oc2C)ccc1OCc1ccccc1	-1.7	-2.2	4.7	84.0*	2.4	3.3
Cc1c(NS(=O)(=O)c2ccc(F)cc2)c(=O)n(-c2ccccc2)n1C	-2.0	24.7*	3.5	1.9	-5.0	-0.1
O=C(CC1SC(=O)N(c2ccccc2)C1=O)Nc1ccccc1 (stereo unspecified)	-4.3	-11.1	-3.6	2.2	26.4	9.0
Cc1cc(Br)ccc1NC(=O)C1CSC2(C)CCC(=O)N12 (stereo unspecified)	0.2	35.5*	2.8	-1.1	3.4	-5.4
CCn1c(SCC(=O)OC(C)C)nnc1-c1ccccc1	-2.0	-1.5	0.3	-1.0	-6.3	0.0
CC(OC(=O)c1cccc(Cl)c1)C(=O)NC1CCCCC1C (stereo unspecified)	-0.3	-3.2	57.4*	4.1	-2.7	-1.6
Nc1nc(COC(=O)CCC(=O)c2ccccc2)nc(Nc2ccccc2)n1	3.8	2.7	105.5*	-5.6	0.7	-1.5
C=C1C2(C(=O)NCc3ccco3)CCC(C2)C1(C)C (stereo unspecified)	3.5	21.7*	1.1	9.7	-1.3	-7.3
COC(=O)[C@@]12CCCCC3=C1N(CCC3)C(=O)[C@H]2CC(=O)N1CCN(C(=O)c2ccco2)CC1	3.2	-1.3	.	-0.9	0.5	.
C/C(=N\NC(=O)c1cc2ccccc2cc1O)c1ccccn1	0.1	2.2	2.4	-4.9	47.5*	3.1
COc1ccc(NC(=O)CSCC(=O)N(C)CC(=O)Nc2c(C)cccc2C)cc1	10.5	3.2	1.3	-5.9	-5.2	-7.4
CC(=O)c1cc(C)c(OCc2cn(CC(=O)c3ccc(O)cc3)nn2)c(C)c1	8.5	20.8*	0.1	4.9	6.4	-6.4
CCOC(=O)COc1ccc(Br)cc1/C=C/c1[nH]c(=O)[nH]c(=O)c1[N+](=O)[O-]	-4.1	-0.3	38.7*	-1.7	77.1*	-3.7
